# From ChEMBL document CHEMBL1128600, “The cholesterol derivative of a triantennary galactoside with high affinity for hepatic asialoglycoprotein receptor: a potent cholesterol lowering agent” (J Med Chem, 1995)
# Assays:
# Homo sapiens [1] = species on record: Homo sapiens; assay: Particle size of HDL after incubation with the compound (0.01%); format: functional
# Method in brief: (§1)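 Lipoproteins (LDL 1.019–1.063, HDL 1.063–1.21 ×10³ kg/m³) isolated from human serum by KBr/NaCl density-gradient ultracentrifugation. LDL (0.5 mg/mL) or HDL (2.0 mg/mL) incubated 10 min at room temperature in PBS pH 7.40 with 0–0.33% (w/v) agent. Size measured by photon correlation spectroscopy (120°, 632 nm, 72 s accumulation) and reported as mass-weighted mean ± standard error.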
# Homo sapiens [2] = species on record: Homo sapiens; assay: Particle size of LDL after incubation with the compound (0.0055%); format: functional; method in brief: as §1
structure (smiles),measurement,setting,value
C[C@@H]1CC[C@@]2(OC1)O[C@H]1[C@@H](O)[C@H]3[C@@H]4CC[C@H]5C[C@@H](O[C@@H]6O[C@H](CO)[C@H](O[C@@H]7O[C@H](CO)C(O)[C@H](O[C@@H]8OC[C@@H](O)[C@H](O)[C@H]8O)[C@H]7O[C@@H]7O[C@H](CO)[C@H](O)[C@H](O[C@@H]8O[C@H](CO)[C@@H](O)[C@H](O)[C@H]8O)[C@H]7O)[C@H](O)[C@H]6O)[C@H](O)C[C@]5(C)[C@H]4CC[C@]3(C)[C@H]1[C@@H]2C (some centres not stated),Activity,Homo sapiens [1],Increase
same,Activity,Homo sapiens [2],Increase
